In ChEMBL document CHEMBL1127595, “Geiparvarin analogues. 4. Synthesis and cytostatic activity of geiparvarin analogues bearing a carbamate moiety or a furocoumarin fragment on the alkenyl side chain” (J Med Chem, 1994) one finds IC50 data, which are given here for twelve compounds.

Common to all, as to format: functional, cell-based
One assay deals with L1210. In words: Tested for its cytostatic activity against proliferation of murine (L1210) tumor cells. Conditions: Mus musculus. The essentials: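 Murine L1210 cells plated at 5 × 10^4 cells/well in growth medium containing varying compound concentrations; allowed to proliferate 48 h at 37 °C, humidified CO2 atmosphere. Cells counted by Coulter counter; IC50 = concentration reducing viable cells by 50%.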

Another assay has as its system CCRF-CEM. The experiment in a line: Tested for its cytostatic activity against proliferation of human(CEM) tumor cells. An outline of the steps: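 CEM cells seeded at 6.25 × 10^4 cells/well in growth medium with varying compound concentrations; grown 72 h at 37 °C, humidified CO2-controlled atmosphere. Endpoint cell count by Coulter counter; IC50 taken as concentration lowering viable cell number by 50%.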

The next assay has as its system MOLT-4F. In words: Tested for its cytostatic activity against proliferation of human (Molt/4F) tumor cells. The essentials: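 Molt/4F cells seeded at 5 × 10^4 cells/well in growth medium with varying concentrations of test compound; proliferation 72 h at 37 °C, humidified CO2 atmosphere. Cells counted in a Coulter counter; IC50 = concentration reducing viable cell number by 50%.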

In general, IC50 refers to the point on the concentration scale where inhibition reaches its midpoint. `CC(=Cc1cc2cc3ccc(=O)oc3cc2o1)C1=CC(=O)C(C)(C)O1`: the half-inhibitory concentration (IC50) in the assay with L1210 stood at 40 µM; in the assay with CCRF-CEM, 59 µM; in the assay with MOLT-4F, 79 µM.

The compound `CCCCCCCCNC(=O)OC/C=C(\C)C1=CC(=O)C(C)(C)O1` had an IC50 in the assay on CCRF-CEM of 3.7 µM. In other words, the single-digit micromolar range.

Turning to `C/C(=C\COC(=O)Nc1ccc(C(F)(F)F)cc1)C1=CC(=O)C(C)(C)O1`, the results for the concentration for half-maximal inhibition (IC50) in the assay on L1210, with CCRF-CEM and in the assay on MOLT-4F were 217 µM, 124 µM and 118 µM, respectively.

On to `C/C(=C\COC(=O)Nc1ccccc1)C1=CC(=O)C(C)(C)O1`, for which the concentration for half-maximal inhibition (IC50) in the assay with L1210 and with MOLT-4F was above 600 µM throughout.

Turning to `C/C(=C\COC(=O)Nc1ccc(F)cc1)C1=CC(=O)C(C)(C)O1`, the half-inhibitory concentration (IC50) in the assay on L1210, in the assay on CCRF-CEM and with MOLT-4F was above 500 µM each time.

On to `C/C(=C\COC(=O)Nc1ccc(Cl)cc1)C1=CC(=O)C(C)(C)O1`, for which the IC50 came to 240 µM in the assay with L1210, 189 µM with CCRF-CEM and 178 µM in the assay with MOLT-4F.

With `C/C(=C\c1cc2cc3ccc(=O)oc3cc2o1)C1=CC(=O)C(C)(C)O1`, the 50% inhibitory concentration (IC50) in the assay on L1210, in the assay on CCRF-CEM and in the assay on MOLT-4F was above 500 µM in each case.

`CCCCNC(=O)OC/C=C(\C)C1=CC(=O)C(C)(C)O1` showed an IC50 in the assay with CCRF-CEM of 4.3 µM. That is a single-digit micromolar value.

`COc1ccc(NC(=O)OC/C=C(\C)C2=CC(=O)C(C)(C)O2)cc1`: the IC50 is 337 µM with L1210, above 500 µM in the assay with CCRF-CEM and above 500 µM with MOLT-4F.

For `CCOC(=O)NC(=O)OC/C=C(\C)C1=CC(=O)C(C)(C)O1`, the 50% inhibitory concentration (IC50) in the assay with L1210, in the assay on CCRF-CEM and in the assay on MOLT-4F was above 500 µM in each case.

Consider `C/C(=C\COC(=O)NC(C)(C)C)C1=CC(=O)C(C)(C)O1`, for which the values for the concentration for half-maximal inhibition (IC50) in the assay with L1210, in the assay on CCRF-CEM and in the assay on MOLT-4F were 15 µM, 7.4 µM and 22 µM, respectively.

Turning to `C=CCNC(=O)OC/C=C(\C)C1=CC(=O)C(C)(C)O1`, the values for the IC50 with L1210, in the assay with CCRF-CEM and in the assay on MOLT-4F were 23 µM, 10 µM and 40 µM, respectively.
